# Test results reported in ChEMBL document CHEMBL4257585, “Structure-Activity Relationships of Photoswitchable Diarylethene-Based β-Hairpin Peptides as Membranolytic Antimicrobial and Anticancer Agents” (J Med Chem, 2018).
# pIC50: −log10 of the molar value.
# Tests used:
# [1] = Hemolytic activity against human RBC assessed as hemolysis after 30 mins by colorimetric method; format: ADME, cell-based, Erythrocyte; details: human red blood cells (erythrocytes)
# How it was run: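 Human erythrocytes washed twice in isotonic 172 mM Tris-HCl, pH 7.6; peptides dissolved in DMSO, diluted in buffer, two independent 10-step 2-fold series from 256 or 192 μg/mL. HC50 extrapolated as 50% hemolysis concentration.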
# [2] = Therapeutic index, ratio of HC50 for human RBC to MIC for Bacillus subtilis DSM 347; format: toxicity; details: human red blood cells versus Bacillus subtilis DSM 347
# How it was run: (§1)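 Ratio of HC50 (RBC) to HeLa IC50 or to MIC against B. subtilis or E. coli; values measured in mg/mL and recalculated to μM, 2-fold dilution without curve fitting, accuracy within a factor of 2.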
# Bacillus subtilis = assay: Antimicrobial activity against Bacillus subtilis DSM 347 after 22 hrs by resazurin dye based spectrophotometry; format: functional; details: DSM 347, 22 h
# How it was run: (§2)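 2-fold broth microdilution in Mueller–Hinton medium; peptide stocks 1024 μg/mL in 50% ethanol. Exponential-phase cultures diluted to OD550 0.2, then 1:100 (B. subtilis) or 1:1000 (E. coli), giving 5 × 10^5 CFU/mL per well. Incubated 22 h, 37 °C, static; then resazurin (0.2 mg/mL solution) added for 2 h at 37 °C, read visually and spectrophotometrically. Tested in both photoforms.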
# [3] = Selective ratio of HC50 for human RBC to IC50 for human HeLa cells; format: toxicity; details: human red blood cells versus HeLa cells; how it was run: as §1
# [4] = Therapeutic index, ratio of HC50 for human RBC to MIC for Escherichia coli DSM 1103; format: toxicity; details: human red blood cells versus Escherichia coli DSM 1103; how it was run: as §1
# Escherichia coli = assay: Antimicrobial activity against Escherichia coli DSM 1103 after 22 hrs by resazurin dye based spectrophotometry; format: functional; details: DSM 1103, 22 h; how it was run: as §2
# HeLa = assay: Cytotoxicity against human HeLa cells assessed as reduction in cell viability after 24 hrs by MTT assay; format: functional, cell-based
# How it was run: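 HeLa cells seeded at about 5 × 10^4 cells/mL in DMEM with 10% FBS, 2 mM glutamine, gentamicin; 24 h adaptation (37 °C, 5% CO2), then 24 h peptide exposure. MTT 4 h, formazan in DMSO read at 570 nm. 2-fold series 256–0.5 (open) or 512–1 μg/mL (closed), four repetitions; IC50 extrapolated from killing curves. Closed form handled in dim light.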
MIC (Bacillus subtilis) [µM],MIC (Escherichia coli) [µM],Structure (SMILES),HC50 at 0.5 h [1] [µM],selectivity ratio [2],selectivity ratio [3],selectivity ratio [4],pIC50 (HeLa)
2,100,Cc1sc2cc1C1=C(CCC1)c1cc(sc1C)C(=O)[C@H]1CCCN1C(=O)[C@H](C(C)C)NC(=O)[C@H](CCCN)N(C)C(=O)[C@H](C(C)C)NC(=O)[C@@H]1CCCN1C(=O)[C@@H](Cc1ccccc1)N(C)C(=O)[C@H](C(C)C)NC(=O)[C@H](CCCN)NC(=O)[C@H](C(C)C)NC2=O,59,29.5,2.4,0.6,4.60
48,194,CC(C)C(=O)NCC[C@@H]1NC(=O)C2=CC3=C4CCCC4=C4C=C(S[C@]4(C)[C@@]3(C)S2)C(=O)[C@H]2CCCN2C(=O)[C@H](C(C)C)NC(=O)[C@H](CCCN)NC(=O)[C@H](C(C)C)NC(=O)[C@@H]2CCCN2C(=O)[C@@H](Cc2ccccc2)NC(=O)[C@H](C(C)C)NC(=O)[C@H](CCCN)NC1=O,387,8.1,2,2,3.71
6,200,CC(C)[C@@H]1NC(=O)C2=CC3=C4CCCC4=C4C=C(S[C@]4(C)[C@@]3(C)S2)C(=O)[C@H]2CCCN2C(=O)[C@H](C(C)C)NC(=O)[C@H](CCCN)N(C)C(=O)[C@H](C(C)C)NC(=O)[C@@H]2CCCN2C(=O)[C@@H](Cc2ccccc2)N(C)C(=O)[C@H](C(C)C)NC(=O)[C@H](CCCN)NC1=O,192,32,1.9,1,4.00
13,207,CC(C)C[C@@H]1NC(=O)[C@H](CCCN)NC(=O)[C@H](C(C)C)NC(=O)C2=CC3=C4CCCC4=C4C=C(S[C@]4(C)[C@@]3(C)S2)C(=O)[C@H]2CCCN2C(=O)[C@H](C)NC(=O)[C@H](CCCN)NC(=O)[C@H](C(C)C)NC(=O)[C@@H]2CCCN2C(=O)[C@@H](Cc2ccccc2)NC1=O,45,3.5,1.2,0.2,4.41
3,92,CC(C)[C@@H]1NC(=O)C2=CC3=C4CCCC4=C4C=C(S[C@]4(C)[C@@]3(C)S2)C(=O)[C@H]2CCCN2C(=O)[C@H](Cc2ccc(O)cc2)NC(=O)[C@H](CCCN)NC(=O)[C@H](C(C)C)NC(=O)[C@@H]2CCCN2C(=O)[C@@H](Cc2ccccc2)NC(=O)[C@H](Cc2ccc(O)cc2)NC(=O)[C@H](CCCN)NC1=O,11,3.7,0.1,0.1,3.86
10,164,CC(C)C[C@@H]1NC(=O)C2=CC3=C4CCCC4=C4C=C(S[C@]4(C)[C@@]3(C)S2)C(=O)[C@H]2CCCN2C(=O)[C@H](C(C)C)NC(=O)[C@H](CCCCN)NC(=O)[C@H](CC(C)C)NC(=O)[C@H](CCCCN)NC(=O)[C@@H]2CCCN2C(=O)[C@@H](Cc2ccccc2)NC(=O)[C@H](CCCCN)NC(=O)[C@H](C(C)C)NC(=O)[C@H](CCCCN)NC1=O,82,8.2,1,0.5,4.09
2,25,Cc1sc2cc1C1=C(CCC1)c1cc(sc1C)C(=O)[C@H]1CCCN1C(=O)[C@H]([C@@H](C)O)NC(=O)[C@H](C13CC4CC(CC(C4)C1)C3)NC(=O)[C@H](CCCN)NC(=O)[C@@H]1CCCN1C(=O)[C@@H](Cc1ccccc1)NC(=O)[C@H](CCCN)NC(=O)[C@H](C13CC4CC(CC(C4)C1)C3)NC(=O)[C@H](CCCN)NC2=O,4,2,0.4,0.2,5.05
2,73,CC(C)C[C@@H]1NC(=O)[C@H](CCCCN)NC(=O)[C@H](C(C)C)NC(=O)C2=CC3=C4CCCC4=C4C=C(S[C@]4(C)[C@@]3(C)S2)C(=O)[C@H]2CCCN2C(=O)[C@H](C(C)C)NC(=O)[C@H](CCCCN)NC(=O)[C@H](C(C)C)NC(=O)[C@H](CC(C)C)NC(=O)[C@@H](CCCCN)NC(=O)[C@@H]2CCCN2C(=O)[C@@H](Cc2ccccc2)NC(=O)[C@H](C(C)C)NC(=O)[C@H](CCCCN)NC1=O,14,7,0.8,0.2,4.74
1,9,CC(C)C[C@@H]1NC(=O)[C@H](CCCCN)NC(=O)[C@H](C(C)C)NC(=O)C2=CC3=C4CCCC4=C4C=C(S[C@]4(C)[C@@]3(C)S2)C(=O)[C@H]2CCCN2C(=O)[C@H](CC(C)C)NC(=O)[C@H](CCCCN)NC(=O)[C@H](C(C)C)NC(=O)[C@H](CCCCN)NC(=O)[C@H](CC(C)C)NC(=O)[C@H](CCCCN)N(C)C(=O)[C@@H](Cc2ccccc2)NC(=O)[C@H](C(C)C)NC(=O)[C@H](CCCCN)NC1=O,9,9,0.5,1,4.74
1,186,CCCCN1C(=O)[C@@H](Cc2ccccc2)NC(=O)[C@H](CC(C)C)NC(=O)[C@H](CCCN)NC(=O)[C@H]([C@@H](C)CC)NC(=O)C2=CC3=C4CCCC4=C4C=C(S[C@]4(C)[C@@]3(C)S2)C(=O)[C@H]2CCCN2C(=O)[C@H](CC(C)C)NC(=O)[C@H](CCCN)NC(=O)[C@H]([C@@H](C)CC)NC(=O)[C@@H]1CC(C)C,13,13,1,0.1,4.89
25,200,CC(C)[C@@H]1NC(=O)C2=CC3=C4CCCC4=C4C=C(S[C@]4(C)[C@@]3(C)S2)C(=O)[C@H]2CCCN2C(=O)[C@H]([C@H](O)C(C)C)NC(=O)[C@H](CCCN)NC(=O)[C@H](C(C)C)NC(=O)[C@@H]2CCCN2C(=O)[C@@H](Cc2ccccc2)NC(=O)[C@H](C(C)C)NC(=O)[C@H](CCCN)NC1=O,200,8,0.7,1,3.52
3,191,CC[C@H](C)[C@@H]1NC(=O)C2=CC3=C4CCCC4=C4C=C(S[C@]4(C)[C@@]3(C)S2)C(=O)[C@H]2CCCN2C(=O)[C@H]([C@@H](C)CC)NC(=O)[C@H](CCCN)NC(=O)[C@H](CC(C)C)NC(=O)[C@H](CC(C)C)N(C)C(=O)[C@@H](Cc2ccccc2)NC(=O)[C@H]([C@@H](C)CC)NC(=O)[C@H](CCCN)NC1=O,27,9,1.1,0.1,4.60

Structure (SMILES),MIC (Bacillus subtilis) [µM],MIC (Escherichia coli) [µM],HC50 at 0.5 h [1] [µM],selectivity ratio [2],selectivity ratio [3],selectivity ratio [4],pIC50 (HeLa)
Cc1sc2cc1C1=C(CCC1)c1cc(sc1C)C(=O)[C@H]1CCCN1C(=O)[C@H](CC(C)C)NC(=O)[C@H](CCCN)NC(=O)[C@H](C(C)C)NC(=O)[C@@H]1CCCN1C(=O)[C@@H](Cc1ccccc1)NC(=O)[C@H](CC(C)C)NC(=O)[C@H](CCCN)NC(=O)[C@H](CCCN)NC2=O,2,25,12,6,2,0.5,5.22
